SIAE inh – human SIAE inhibition, primary screen; SIAE FP-Rh probe binding, fluorescence polarization; hit rate 0.69% among 370,000; inhibition, % at 9.66 µM; Q9HAT2;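 active means inhibition above a cutoff: mean of compounds within the control limits plus 3 SD of those, cut at about 17% in these data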;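 further: 0% = plate median of compound wells and 100% = probe without SIAE protein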
PRMT1 FP inh – blocks human protein arginine methyltransferase 1; Q99873; recombinant PRMT1, activity-based probe fluorescence polarization; inhibition, % at 2.79 µM; hit rate 1.3% among 370,000; AID 652257;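 active means inhibition above about 21% made by adding two undisclosed values, limit read from the data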
Target sequence (Q99873 whole entry, looked up): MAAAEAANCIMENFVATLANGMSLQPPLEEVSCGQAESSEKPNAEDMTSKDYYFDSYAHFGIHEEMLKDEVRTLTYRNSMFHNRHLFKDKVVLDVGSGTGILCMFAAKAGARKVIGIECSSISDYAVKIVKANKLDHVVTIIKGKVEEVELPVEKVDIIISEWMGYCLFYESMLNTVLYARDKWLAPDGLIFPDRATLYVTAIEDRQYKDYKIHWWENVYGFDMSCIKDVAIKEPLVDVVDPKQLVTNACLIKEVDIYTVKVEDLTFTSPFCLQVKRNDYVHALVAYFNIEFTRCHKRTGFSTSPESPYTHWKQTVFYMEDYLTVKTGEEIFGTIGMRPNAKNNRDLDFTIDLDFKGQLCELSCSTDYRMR
TCR CD3 inh – inhibitors of human TCR-CD3 interaction. AID 651800. inhibition, % at 9.4 µM. hit rate 0.37% among 360,000. TAMRA-labeled TCR probe fluorescence, biochemical; in the data active means inhibition above about 19%;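 further: recombinant mutant TCR 2C K166C tagged with TAMRA read by polarization; 0% = receptor in buffer alone and 100% = receptor with positive control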
mABHD4 FP – ABHD4 (mouse) inhibition, primary FP screen | Q8VD66 | purified mABHD4, FP-Rh probe fluorescence polarization | inhibition, % at 8.92 µM | hit rate 0.54% among 370,000 | AID 720543;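 active means inhibition exceeding the mean over every tested compound plus 3 SD, cut at about 30% in these data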;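 further: 0% = plate median of compound wells and 100% = S159A mutant with DMSO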
Target sequence (Q8VD66 whole entry, looked up): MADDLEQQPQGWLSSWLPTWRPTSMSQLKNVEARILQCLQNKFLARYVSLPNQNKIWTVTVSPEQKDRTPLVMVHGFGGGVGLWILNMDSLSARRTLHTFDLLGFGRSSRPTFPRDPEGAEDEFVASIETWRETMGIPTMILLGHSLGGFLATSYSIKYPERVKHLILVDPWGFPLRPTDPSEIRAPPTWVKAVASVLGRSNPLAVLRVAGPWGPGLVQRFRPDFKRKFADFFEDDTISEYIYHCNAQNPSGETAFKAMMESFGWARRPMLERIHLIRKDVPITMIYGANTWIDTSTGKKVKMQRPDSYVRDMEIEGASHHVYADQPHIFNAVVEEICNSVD
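Assay system: mABHD4 protein; medium: HEPES pH 7.0, NaCl, Pluronic buffer; dosing: 8.92 µM, single dose; schedule: 45 min + 60 min at 25 °C; signal: FP readout, ex 525 nm / em 598 nm; read-out: normalized percent inhibition of probe labeling; repeats: single replicate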
rCAG binder – binds r(CAG) RNA repeats | r(CAG) RNA repeat, TO-PRO-1 dye displacement fluorescence | inhibition, % at 3 µM | hit rate 1.3% among 370,000 | AID 651821;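 active means inhibition above the plate cutoff, the mean of all test compounds on that plate plus 3 SD, cut at about 35% in these data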;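 further: 0% = DMSO alone and 100% = 100 µM mitoxantrone as full dye displacement; higher means more dye released from RNA so lower well fluorescence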
rCAG bind conf – r(CAG) RNA repeat binding, confirmation. shares compounds with rCAG binder. TO-PRO-1 dye displacement fluorescence. inhibition, % at 3 µM. hit rate 70% among 4,300. AID 652065;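 active means inhibition above a per-plate cutoff, the mean inhibition of sample wells plus 3 SD, cut at about 35% in these data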;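 further: loss of TO-PRO-1 fluorescence as compound displaces dye from 1x1 AA loop RNA; 0% = DMSO only wells and 100% = 100 µM mitoxantrone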
dCAG dye counter – disrupts DNA CAG TO-PRO-1 complex, flagging rCAG hits; shares compounds with rCAG binder; d(CAG) DNA oligo TO-PRO-1 dye displacement, fluorescence; inhibition, % at 3 µM; hit rate 94% among 4,300;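 active means inhibition above its plate's cutoff, the mean test-well inhibition plus 3 SD, cut at about 4.8% in these data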;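 further: 0% = DNA dye mix with DMSO and 100% = 100 µM mitoxantrone; hits displace the dye from DNA and so lower well fluorescence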
dCAG dye DR – disrupts DNA CAG TO-PRO-1 complex in dose response | shares compounds with rCAG binder | DNA CAG/GTC duplex TO-PRO-1 dye displacement fluorescence | IC50, µM | hit rate 20% among 250 | AID 686960; in the data active means IC50 below about 10 µM
Numbers without * were called inactive; x = not tested or not shown. Rows were chosen to be rich in hits. Some 3.3% of all compounds tested hit in one or more screens of this group.

SMILES	SIAE inh	PRMT1 FP inh	TCR CD3 inh	mABHD4 FP	rCAG binder	rCAG bind conf	dCAG dye counter	others
COc1ccc(OC)c(S(=O)(=O)N2CCCCC2C(=O)N2CCN(CCO)CC2)c1 (stereo unspecified)	4.1	4.2	x	2.6	9.2	x	x
Cc1ccc2sc(NNC(=O)C3=COCCO3)nc2c1C	7.8	4.8	3.9	-3.3	51.0*	14.3	5.8*
CCO/C(C)=N/Oc1cnc2ccccc2c1	-10.2	1.6	0.3	5.4	1.6	x	x
CC(=O)c1ccc(N/C=C\C(=O)c2ccc(C)cc2)cc1	-7.4	-1.1	3.3	-5.1	-2.6	x	x
Cc1nn(-c2ccccc2)c2sc(-c3n[nH]c(=S)o3)cc12	-18.6	14.1	4.8	13.4	65.2*	32.1	8.0*
CCC[C@H]1[C@@H](OC(=O)NCc2ccc(C)o2)CC[C@@]23CCCN2C(=O)CCC[C@@H]13	-1.4	13.5	x	3.2	x	x	x
COc1ccc(-n2c(SCC(=O)N/N=C(/C)c3cccc(O)c3)nc3ccccc3c2=O)cc1	-1.6	4.5	x	-4.7	7.6	x	x
COc1ccc(C(=O)C2(C(=O)Nc3cc(C)cc(C)c3)CC(c3ccccc3C(F)(F)F)=NO2)cc1 (stereo unspecified)	-6.7	3.8	x	-13.5	9.2	x	x
COCCCNC(=O)C[C@H]1C[C@@]2(C(=O)OC)C(=C[C@H](C(C)C)O[C@@H]2C2CC2)N(Cc2ccc(Cl)cc2Cl)C1=O	-5.4	-5.0	x	-6.9	-0.6	x	x
O=[N+]([O-])c1cccc(-c2ccc(/C=N/NC(=S)Nc3cccc(F)c3)o2)c1	-4.5	-2.7	4.2	7.2	39.1*	25.1	13.2*
O=C(c1ccc(-c2cccc([N+](=O)[O-])c2)o1)N1CCN(c2ccc([N+](=O)[O-])cc2)CC1	2.8	2.8	3.1	4.1	3.4	x	x
CCOC(=O)CC[C@@H]1CC[C@]2(CCCN(C(=O)c3ccc4ccccc4n3)C2)O1	1.0	8.2	x	3.5	-1.1	x	x
Cc1ccc2oc(-c3cccc(NC(=S)NC(=O)/C=C/c4ccco4)c3)nc2c1	-7.5	16.2	-1.0	-18.6	36.7*	16.8	9.8*
Cc1cccc(OCC(=O)Nc2ccc(S(=O)(=O)Nc3onc(C)c3C)cc2)c1C	-0.6	-1.5	4.7	-3.3	41.0*	26.3	6.5*
CCOC(=O)C1C(=O)CC(=O)C(C(=O)OCC)C1c1ccc(O)cc1 (stereo unspecified)	0.2	-0.1	-3.4	-1.1	36.3*	2.7	0.8
N#CCCN(C(=O)COC(=O)COc1ccccc1Cc1ccccc1)c1ccccc1	2.3	6.8	0.1	-7.8	3.6	x	x
Cc1cc(C)c(C)c(S(=O)(=O)N2C(=S)NC(=O)C2CC(C)C)c1C (stereo unspecified)	-7.3	2.0	-4.6	-0.9	40.7*	30.8	8.0*
COC(=O)C1CN(Cc2ccc(F)cc2)CCS(=O)(=O)N1Cc1cn(CCOC(C)=O)nn1 (stereo unspecified)	-5.9	3.0	x	8.3	-0.7	x	x
COc1ccc(S(=O)(=O)Nc2c(C(=O)O)[nH]c3ccc(OC)cc23)c(OC)c1	15.7	10.8	5.5	26.3	36.5*	23.7	10.4*
OCCCn1c(CCNc2nc(-c3ccc(F)cc3)cs2)nc2cc(C(F)(F)F)ccc21	-0.8	4.5	-8.7	-9.6	6.9	x	x
O=C(OCCN1CCN(C2CN(Cc3cn(Cc4ccccc4Cl)nn3)S(=O)(=O)C2)CC1)c1cc2ccccc2o1 (stereo unspecified)	-2.9	1.8	x	4.0	3.8	x	x
CN(c1ccccc1)S(=O)(=O)c1ccc(C(=O)Nc2nnc(-c3ccco3)o2)cc1	-5.3	1.6	3.0	-4.8	42.2*	35.7*	13.2*
COC(=O)C1=C(C)N(Cc2cccc(C(F)(F)F)c2)C(=NCc2ccc(C(F)(F)F)cc2)NC1c1cccc(F)c1 (stereo unspecified)	3.1	-0.5	-3.2	21.4	4.8	x	x
O=C(CC1S/C(=N/N=C/c2c[nH]c3ccc(OCc4ccccc4)cc23)NC1=O)Nc1ccccc1 (stereo unspecified)	7.6	0.5	2.0	-8.5	40.5*	50.4*	26.9*
COC(=O)C1CN(Cc2cn(CCOC(C)=O)nn2)CCS(=O)(=O)N1Cc1ccc(C)cc1 (stereo unspecified)	-2.0	2.6	x	-0.3	0.5	x	x
SMILES	SIAE inh	PRMT1 FP inh	TCR CD3 inh	mABHD4 FP	rCAG binder	rCAG bind conf	dCAG dye counter	others
Fc1ccc(-c2nc3ccc(Br)cn3c2Cc2ccccc2C(F)(F)F)cc1	-6.7	4.0	-0.4	3.6	51.2*	11.1	1.6
CCCC(=O)OC12CCCN(C1)/C(=C/c1ccccc1)C2 (stereo unspecified)	3.3	0.7	x	4.6	0.9	x	x
CCN(CC)CCCNC(=O)c1oc(=O)c2ccccc2c1-c1ccc(C)cc1	-0.8	-0.3	x	0.5	6.0	x	x
O=C(O)C(Cc1ccccc1)N1C(=O)c2c(Cl)c(Cl)c(Cl)c(Cl)c2C1=O (stereo unspecified)	3.4	-1.3	2.9	-1.6	50.5*	53.5*	17.2*
NS(=O)(=O)c1cccc(NS(=O)(=O)c2ccc(/C=C/C(=O)OCC(=O)c3ccccc3)cc2)c1	-21.6	9.4	-4.0	-75.3	60.0*	54.2*	21.5*
O=C(Cn1cc(-c2ccccn2)nn1)NS(=O)(=O)c1cccc(OC(F)F)c1	2.2	-0.8	6.5	6.6	0.2	x	x
COc1ccccc1N1CCN(C(=O)Cc2c(C(=O)O)[nH]c3ccc(Cl)cc23)CC1	5.3	-2.8	2.6	0.1	38.8*	41.9*	11.4*
COC(=O)C[C@@H]1CC[C@H]2[C@H](COc3ccc(NC(=O)c4ccc(OC)cc4)cc3C(=O)N2C)O1	-3.0	1.4	x	2.8	2.5	x	x
O=C1CS/C(=N/N=C/c2ccccc2OS(=O)(=O)c2ccccc2)N1	-2.0	0.5	4.2	2.3	27.0	x	x
COC(=O)c1sc(S(=O)(=O)Nc2ccc(Br)cc2)c(C(=O)OC)c1C	-0.8	-2.6	0.6	-9.2	57.1*	42.0*	13.9*
O=C(OC12CCCN(C1)/C(=C/c1cccc(Cl)c1)C2)c1ccc(F)cc1 (stereo unspecified)	-1.1	-3.2	x	1.1	2.3	x	x
C#Cc1cccc(OC[C@@H](O)CN2CCC(C(O)(c3ccccc3)c3ccccc3)CC2)c1	-1.0	2.1	x	0.4	2.0	x	x
Cc1ccc(S(=O)(=O)Oc2ccc(/C=C3\C(=N)N4N=C(S(C)(=O)=O)SC4=NC3=O)cc2)cc1	-31.5	3.4	6.8	1.6	63.1*	88.2*	66.3*
Cc1cc(/C=C2\SC(=S)NC2=O)c(C)n1C1CC1	-7.0	6.4	8.9	21.5	35.9*	22.7	7.1*
CSCCC(C(=O)N(C)CC(=O)Nc1cccc(F)c1)N1C(=O)c2ccccc2C1=O (stereo unspecified)	-2.2	-1.1	1.5	2.1	2.9	x	x
O=S(=O)(Nc1ncnc2sc3c(c12)CCC3)c1cc(F)ccc1F	0.2	-1.3	8.8	-1.7	3.3	x	x
CS(=O)(=O)C1=NSC2=NC(=O)/C(=C\c3cccn3-c3ccccc3Cl)C(=N)N21	-38.9	4.1	-4.2	-42.2	83.3*	76.7*	38.7*
O=c1c2ccccc2[nH]c(=S)n1CCCN1CCOCC1	-1.3	0.6	-3.8	-10.3	0.8	x	x
